Source: ChEMBL document CHEMBL6127074, “Isolation and Characterization of the Cyanobacterial Macrolide Glycoside Moorenaside, an Anti-Inflammatory Analogue of Aurisides Targeting the Keap1/Nrf2 Pathway” (J Nat Prod, 2024)
pIC50: −log10 of the molar value. One block for each molecule: values may come before it. The source made the active and inactive calls. The rule behind the calls is not given here.

How the values were obtained:
[1] = test system: Trypanosoma brucei rhodesiense; assay: Antiparasitic activity against Trypanosoma brucei rhodesiense; assay type: functional, organism-based
KB = assay: Antiproliferative activity against human KB cells; assay type: functional, cell-based
LoVo = assay: Antiproliferative activity against human LoVo cells; assay type: functional, cell-based
HEK293 [2] = assay: Cytotoxicity against HEK293 ARE-luc cells at 1 to 32 uM incubated for 24 hrs by MTT assay; assay type: toxicity, cell-based; settings: human, hek293, 24 h, dose 1-32 µM
In short: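 HEK293 ARE-luc cells seeded 10,000/well and left overnight, then treated with half-log dilutions from 32 μM, tBHQ 10 μM, or 0.5% DMSO for 24 h. Viability was read by MTT; mean ± SD, n = 3.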

HEK293 [3] = assay: Activation of Nrf2-ARE pathway in HEK293 cells transfected with firefly luciferase reporter assessed as fold increase in Nrf2 activity at 32 uM incubated for 24 hrs by ARE luciferase reporter gene based microplate reader assay; assay type: cell-based; settings: Homo sapiens, filed as activator
In short: (§1)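 HEK293 cells stably carrying an ARE-driven firefly luciferase reporter, grown in DMEM with 10% FBS at 37 °C and 5% CO2, seeded 10,000/well and left overnight. Half-log serial dilutions from 32 μM were added, with tBHQ (10 μM) as positive control and 0.5% DMSO as vehicle. Luminescence was read with BriteLite reagent after 24 h and expressed as fold activity; n = 3.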

HEK293 [4] = assay: Activation of Nrf2-ARE pathway in HEK293 cells transfected with firefly luciferase reporter assessed as fold increase in Nrf2 activity at 10 uM incubated for 24 hrs by ARE luciferase reporter gene based microplate reader assay; assay type: cell-based; settings: Homo sapiens, filed as activator; in short: as §1
RAW264.7 [5] = assay: Anti-inflammatory activity in LPS induced mouse RAW264.7 cells assessed as reduction in NO production at 32 uM preincubated for 1 hr followed by LPS stimulation and measured after 24 hrs by Griess reagent based plate reader assay; assay type: functional, cell-based; settings: time 25.0 hrs
In short: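 RAW264.7 cells seeded 20,000/well, pretreated 1 h with half-log dilutions from 32 μM (0.5% DMSO vehicle), then stimulated with LPS 1 μg/mL. Unstimulated controls were included. After 24 h the supernatant was mixed with Griess reagent and absorbance read at 540 nm. NO was calculated from a nitrite standard curve. Mean ± SD, n = 3, t-test against DMSO + LPS.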

RAW264.7 [6] = assay: Cytotoxicity against mouse RAW264.7 cells at 32 uM incubated for 24 hrs by MTT assay; assay type: toxicity, cell-based; settings: raw264.7, 24 h
In short: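 RAW264.7 cells seeded 20,000/well and treated for 24 h with half-log dilutions from 32 μM together with LPS 1 μg/mL (0.5% DMSO vehicle). Viability was read by MTT in parallel with the NO assay; mean ± SD, n = 3.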

RAW264.7 [7] = assay: Anti-inflammatory activity in LPS induced mouse RAW264.7 cells assessed as fold increase in Nqo1 transcript level at 32 uM preincubated for 1 hr followed by LPS stimulation and measured after 12 hrs by TaqMan analysis; assay type: functional; settings: time 13 hrs
In short: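 RAW264.7 cells seeded 175,000/well, given fresh medium, pretreated 1 h with half-log dilutions from 32 μM (0.5% DMSO vehicle), then stimulated with LPS 1 μg/mL for 12 h. Unstimulated wells were run alongside. RNA was extracted and reverse transcribed with oligo(dT), then measured by TaqMan qPCR for Nqo1 and iNos with actin as the endogenous control. Mean ± SD, n = 3, two-tailed unpaired t-test against DMSO + LPS.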

HCT-116 = assay: Antiproliferative activity against human HCT-116 cells assessed as cell viability at 32 uM incubated for 48 hrs by MTT assay; settings: HCT-116, 48 h

pIC50 [1]: 4.96
SMILES: C=CCCC/C=C/C=C/[C@H]1OC(=O)C[C@@H]2O[C@H](C[C@H](O)C[C@H](C)C[C@@H](O)C1(C)C)C[C@H](O[C@@H]1OC[C@@H](OC)[C@H](O)[C@H]1O)C2(C)C

pIC50 (KB): 5.37
pIC50 (LoVo): 4.82
SMILES: CO[C@@H]1[C@@H](OC)[C@@H](O)[C@H](O[C@H]2C[C@@]3(O)CC(=O)O[C@@](C)(CC/C=C/C=C/Br)C[C@H](O)[C@@H](C)CC[C@H](O3)[C@@H]2C)O[C@H]1C

pIC50 [1]: 4.96
SMILES: CCCCC/C=C/C=C/[C@H]1OC(=O)C[C@@H]2O[C@H](C[C@H](O)C[C@H](C)C[C@@H](O)C1(C)C)C[C@H](O[C@@H]1OC[C@@H](OC)[C@H](O)[C@H]1O)C2(C)C

SMILES: CO[C@@H]1[C@@H](O)[C@@H](OC)[C@H](O[C@@H]2C[C@H]3O[C@@](O)(C2)[C@H](C)C(=O)O[C@@H](/C=C/C=C/Br)C/C(C)=C/C(=O)C3(C)C)O[C@H]1C
Activity (HEK293 [2]): Non-Toxic
fold change (FC) (HEK293 [3]): 7.7
fold change (FC) (HEK293 [4]): 2.5
Activity (RAW264.7 [5]): Active
Activity (RAW264.7 [6]): Non-Toxic
fold change (FC) (RAW264.7 [7]): 5
viability at 32 µM (HCT-116): 55%
